From ChEMBL document CHEMBL1142977, “1,4-benzodiazepines as inhibitors of respiratory syncytial virus. The identification of a clinical candidate” (J Med Chem, 2007)
In brackets after ≈: the same amount, converted by molar mass.

What was measured:
[1] = Cytotoxicity against RSV RSS infected Hep2 cells by XTT assay; assay type: cell-based; conditions: human, hep-2
Method in brief: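 Same XTT format (HEp-2 cells, 6 days at 37 °C, XTT read-out) run in parallel without virus. TD50 is the concentration giving 50% cell death in the absence of virus.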

[2] = Cytotoxicity against RSV RSS infected Hep2 cells by ELISA; assay type: cell-based; conditions: human, hep-2
[3] = system: Respiratory syncytial virus; test: Antiviral activity against RSV RSS in Hep2 cells by XTT assay; assay type: functional, organism-based, HEp-2; conditions: for IC50: human respiratory syncytial virus, RSS, HEp-2
Method in brief: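 HEp-2 cells infected with RSV RSS strain in the presence of compound, incubated 6 days at 37 °C. Residual viability was read by XTT metabolism to a coloured product, and IC50 was derived.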

[4] = Cytotoxicity against RSV RSS infected Hep2 cells by plaque assay; assay type: cell-based; conditions: human, hep-2
[5] = system: Respiratory syncytial virus; test: Antiviral activity against RSV RSS in Hep2 cells by ELISA; assay type: functional, organism-based, HEp-2; conditions: for IC50: human respiratory syncytial virus, RSS, HEp-2
Method in brief: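 HEp-2 cells infected with RSV RSS strain and exposed to compound for 3 days at 37 °C. Monoclonal antibodies to RSV F, N and P proteins were detected with an enzyme-linked secondary antibody. Substrate conversion to a coloured product was read by optical density, and IC50 was derived.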

[6] = system: Respiratory syncytial virus; test: Antiviral activity against RSV RSS in Hep2 cells by plaque assay; assay type: functional, organism-based, HEp-2; conditions: for IC50: human respiratory syncytial virus, RSS, HEp-2
Method in brief: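 HEp-2 monolayers infected with RSV RSS strain and allowed 2 h adsorption. Compound was then added in medium with 0.6% agarose and incubated 5 days at 37 °C. Monolayers were fixed, the overlay removed, and plaques stained with methylene blue.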

[7] = Aqueous solubility at pH 7.0; assay type: physicochemical
[8] = Cmax in rat at 5 mg/kg, po; assay type: ADME, organism-based; set-up: dose 5 mg/kg, route oral; conditions: in vivo
Method in brief: (§1)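 Rat, oral dose of 5 mg/kg in a lipid-based formulation, n = 3. Bioavailability was calculated relative to the 5 mg/kg intravenous dose.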

[9] = biological target: T1, Cytochrome P450 1A2 (Homo sapiens, UniProt P05177); test: Inhibition of CYP1A2; assay type: ADME
T1 sequence (P05177 whole entry): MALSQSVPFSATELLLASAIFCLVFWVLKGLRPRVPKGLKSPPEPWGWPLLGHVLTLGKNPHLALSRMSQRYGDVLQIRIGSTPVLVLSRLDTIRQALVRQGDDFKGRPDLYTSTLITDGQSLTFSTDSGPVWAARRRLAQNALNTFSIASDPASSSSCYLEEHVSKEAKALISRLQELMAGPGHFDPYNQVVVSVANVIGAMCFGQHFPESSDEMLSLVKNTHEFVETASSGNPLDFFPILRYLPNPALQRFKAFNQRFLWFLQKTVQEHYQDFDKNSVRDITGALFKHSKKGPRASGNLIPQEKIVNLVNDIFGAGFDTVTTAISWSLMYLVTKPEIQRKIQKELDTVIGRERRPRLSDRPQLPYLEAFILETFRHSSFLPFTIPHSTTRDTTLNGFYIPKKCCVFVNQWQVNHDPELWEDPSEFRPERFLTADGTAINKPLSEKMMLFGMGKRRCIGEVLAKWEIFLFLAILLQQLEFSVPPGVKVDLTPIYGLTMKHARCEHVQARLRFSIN
Method in brief: (§2)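 CYP inhibition was assessed as an effect on the metabolism of isoform-specific probe substrates for CYP3A4, 1A2, 2D6, 2C9 and 2C19.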

[10] = Fraction unbound ligand in rat serum; assay type: ADME, cell-free
[11] = biological target: Cytochrome P450 2C19 (Homo sapiens, UniProt P33261); test: Inhibition of CYP2C19; assay type: ADME; method in brief: as §2
Sequence of Cytochrome P450 2C19 (P33261 whole entry): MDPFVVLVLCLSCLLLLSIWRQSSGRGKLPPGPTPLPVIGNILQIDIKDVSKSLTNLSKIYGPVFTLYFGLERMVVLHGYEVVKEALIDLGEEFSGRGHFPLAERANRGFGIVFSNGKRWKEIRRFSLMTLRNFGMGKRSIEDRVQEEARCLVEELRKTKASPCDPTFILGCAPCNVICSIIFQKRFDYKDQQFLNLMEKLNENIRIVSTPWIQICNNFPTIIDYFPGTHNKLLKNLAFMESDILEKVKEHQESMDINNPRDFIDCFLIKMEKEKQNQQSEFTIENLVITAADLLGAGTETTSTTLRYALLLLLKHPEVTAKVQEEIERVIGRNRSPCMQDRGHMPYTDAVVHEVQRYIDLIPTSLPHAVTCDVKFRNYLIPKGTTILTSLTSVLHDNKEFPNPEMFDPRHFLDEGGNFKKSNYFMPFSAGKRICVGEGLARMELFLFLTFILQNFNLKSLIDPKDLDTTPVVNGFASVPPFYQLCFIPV

[12] = Volume of distribution in rat at 5 mg/kg, iv; assay type: ADME, organism-based; set-up: dose 5 mg/kg, route intravenous; conditions: in vivo, read-out: Vss
Method in brief: (§3)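 Rat, single intravenous dose of 5 mg/kg, n = 3. Parameters were derived from plasma concentrations.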

[13] = biological target: Cytochrome P450 2C9 (Homo sapiens, UniProt P11712); test: Inhibition of CYP2C9; assay type: ADME; method in brief: as §2
Sequence of Cytochrome P450 2C9 (P11712 whole entry): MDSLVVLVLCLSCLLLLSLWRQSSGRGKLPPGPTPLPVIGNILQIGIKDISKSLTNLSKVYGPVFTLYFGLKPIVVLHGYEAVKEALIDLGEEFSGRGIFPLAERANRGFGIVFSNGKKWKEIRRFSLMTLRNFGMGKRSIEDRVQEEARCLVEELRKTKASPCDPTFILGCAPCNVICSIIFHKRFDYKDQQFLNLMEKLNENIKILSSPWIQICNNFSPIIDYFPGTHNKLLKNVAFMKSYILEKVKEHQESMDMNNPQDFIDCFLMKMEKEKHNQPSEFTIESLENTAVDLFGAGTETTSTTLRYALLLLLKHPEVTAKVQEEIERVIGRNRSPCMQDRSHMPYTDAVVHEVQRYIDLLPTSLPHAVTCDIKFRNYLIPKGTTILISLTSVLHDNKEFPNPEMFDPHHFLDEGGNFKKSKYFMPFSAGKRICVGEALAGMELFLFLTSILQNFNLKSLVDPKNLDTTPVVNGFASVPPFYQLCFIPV

[14] = Oral bioavailability in rat at 5 mg/kg, po in lipid based formulation; assay type: ADME, organism-based; conditions: in vivo; method in brief: as §1
[15] = Apparent permeability coefficient assessed using MDCK cells; assay type: ADME, cell-based, Canis lupus familiaris; conditions: dog
[16] = in vivo; conditions: rat, plasma, po, 5 mg/kg
[17] = Cmax in rat at 5 mg/kg, iv; assay type: ADME, organism-based; set-up: dose 5 mg/kg, route intravenous; conditions: in vivo; method in brief: as §3
[18] = Fraction unbound ligand in dog serum; assay type: ADME, cell-free, Canis lupus familiaris
[19] = system: Serum; test: Protein binding in human serum; assay type: ADME, cell-free
[20] = Fraction unbound ligand in human serum; assay type: ADME, cell-free
[21] = Half life in rat at 5 mg/kg, po; conditions: in vivo
[22] = in vivo; conditions: rat, plasma, iv, 5 mg/kg
[23] = Half life in rat at 5 mg/kg, iv; conditions: in vivo
[24] = biological target: Cytochrome P450 3A4 (Homo sapiens, UniProt P08684); test: Inhibition of CYP3A4; assay type: ADME; method in brief: as §2
Sequence of Cytochrome P450 3A4 (P08684 whole entry): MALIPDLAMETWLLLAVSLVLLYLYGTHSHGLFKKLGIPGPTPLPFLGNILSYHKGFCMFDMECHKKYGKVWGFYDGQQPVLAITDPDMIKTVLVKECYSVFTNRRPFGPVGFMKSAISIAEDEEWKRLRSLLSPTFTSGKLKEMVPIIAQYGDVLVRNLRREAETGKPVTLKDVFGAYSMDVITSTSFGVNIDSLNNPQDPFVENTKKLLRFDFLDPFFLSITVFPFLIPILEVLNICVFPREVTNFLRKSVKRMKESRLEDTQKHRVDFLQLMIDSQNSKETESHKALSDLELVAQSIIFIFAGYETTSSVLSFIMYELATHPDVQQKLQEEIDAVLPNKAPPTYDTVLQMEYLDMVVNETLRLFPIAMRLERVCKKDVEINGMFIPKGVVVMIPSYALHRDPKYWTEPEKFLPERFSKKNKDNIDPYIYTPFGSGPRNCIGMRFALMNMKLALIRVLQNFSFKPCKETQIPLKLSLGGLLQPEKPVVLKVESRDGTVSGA

[25] = Oral bioavailability in rat at 5 mg/kg, po in 1% CMC suspension; assay type: ADME, organism-based; conditions: in vivo
Method in brief: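 Rat, oral dose of 5 mg/kg given as a suspension in 1% carboxymethylcellulose. Bioavailability was estimated relative to intravenous dosing.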

[26] = system: Serum; test: Protein binding in rat serum; assay type: ADME, cell-free
[27] = system: Serum; test: Protein binding in dog serum; assay type: ADME, cell-free, Canis lupus familiaris
[28] = biological target: Cytochrome P450 2D6 (Homo sapiens, UniProt P10635); test: Inhibition of CYP2D6; assay type: ADME; method in brief: as §2
Sequence of Cytochrome P450 2D6 (P10635 whole entry): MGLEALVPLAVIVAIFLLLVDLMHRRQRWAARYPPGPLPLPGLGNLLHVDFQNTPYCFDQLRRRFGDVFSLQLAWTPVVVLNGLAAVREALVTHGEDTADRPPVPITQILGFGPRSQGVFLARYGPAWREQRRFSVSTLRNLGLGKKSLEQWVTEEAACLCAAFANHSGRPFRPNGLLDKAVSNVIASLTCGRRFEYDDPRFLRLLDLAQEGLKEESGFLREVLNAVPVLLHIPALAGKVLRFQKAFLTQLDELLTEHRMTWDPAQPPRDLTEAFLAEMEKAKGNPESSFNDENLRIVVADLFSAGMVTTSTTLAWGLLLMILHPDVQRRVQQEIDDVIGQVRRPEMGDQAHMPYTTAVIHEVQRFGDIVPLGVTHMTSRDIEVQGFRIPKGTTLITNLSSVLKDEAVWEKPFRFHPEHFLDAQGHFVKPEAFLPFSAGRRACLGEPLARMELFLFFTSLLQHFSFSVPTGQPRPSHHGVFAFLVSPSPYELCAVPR

In the case of `O=C(Nc1ccccc1F)NC1N=C(c2ccccc2)c2ccccc2NC1=O` (stereo not given), the Activity [1] is reported as “Non-toxic”, the Activity [2] is reported as “Non-toxic” and the TD50 [3] is reported as over 50 µM. For the same compound, the IC50 [3] was 27.8 µM and the Activity [4] was “Non-toxic”.

For `O=C(NC1N=C(c2ccccc2)c2ccccc2NC1=O)C1CCCCC1` (stereo not given), the TD50 [3] was over 50 µM and the IC50 [3] was 12.6 µM.

With `COc1cc([N+](=O)[O-])ccc1C(=O)N[C@H]1N=C(c2ccccc2)c2ccccc2NC1=O` the TD50 [3] was over 50 µM, the IC50 [3] was 0.9 µM and the TD50 [5] was over 50 µM. For the same compound, the IC50 [5] was 1 µM, the TD50 [6] was over 50 µM and the IC50 [6] was 0.5 µM.

In the case of `O=C(N[C@H]1N=C(c2ccccc2)c2ccccc2NC1=O)c1cc(Cl)ccc1N1CCS(=O)(=O)CC1`, the TD50 [3] is reported as over 50 µM and the IC50 [3] is reported as 2.2 µM.

With `O=C(N[C@H]1N=C(c2ccccc2)c2ccccc2NC1=O)c1ccc(F)cc1N1CCCCC1` the TD50 [3] was over 50 µM and the IC50 [3] was 7.5 µM.

In the case of `O=C(N[C@H]1N=C(c2ccccc2)c2ccccc2NC1=O)c1cc(F)ccc1N1CCS(=O)(=O)CC1`, the TD50 [3] is reported as over 50 µM and the IC50 [3] is reported as 0.7 µM.

With `CCNC(=O)CN1C(=O)[C@@H](NC(=O)Nc2ccccc2F)N=C(c2ccccc2)c2ccccc21` the TD50 [3] was over 50 µM and the IC50 [3] was over 50 µM.

`O=C(N[C@H]1N=C(c2ccccc2)c2ccccc2NC1=O)c1ccc(N2CCOCC2)cc1Cl` gave a TD50 [3] of over 50 µM, an IC50 [3] of 1.4 µM and a solubility [7] of 0.9 µg/mL (≈ 1.89 µM). For the same compound, the TD50 [5] was over 50 µM, the IC50 [5] was 1.5 µM and the TD50 [6] was over 50 µM. It also gave an IC50 [6] of 0.8 µM.

For `O=C(N[C@H]1N=C(c2ccccc2)c2ccccc2NC1=O)C1CCCCC1`, the TD50 [3] was over 50 µM and the IC50 [3] was 3.3 µM.

In the case of `O=C(Nc1ccccc1F)N[C@@H]1N=C(c2ccccc2)c2ccccc2NC1=O`, the Activity [1] is reported as “Non-toxic”, the Activity [2] is reported as “Non-toxic” and the TD50 [3] is reported as over 50 µM. For the same compound, the IC50 [3] was 27.8 µM and the Activity [4] was “Non-toxic”.

`O=C(CN1C(=O)[C@@H](NC(=O)Nc2ccccc2F)N=C(c2ccccc2)c2ccccc21)Nc1ccncc1` gave a TD50 [3] of over 50 µM and an IC50 [3] of 14.2 µM.

In the case of `COc1cc([N+](=O)[O-])ccc1C(=O)N[C@@H]1N=C(c2ccccc2)c2ccccc2NC1=O`, the TD50 [3] is reported as over 50 µM and the IC50 [3] is reported as 21.2 µM.

`O=C(N[C@H]1N=C(c2ccccc2)c2ccccc2NC1=O)c1cccnc1N1CCOCC1` gave a TD50 [3] of over 50 µM and an IC50 [3] of 2.9 µM.

`O=C(Nc1ccccc1F)N[C@H]1N=C(c2ccccc2)c2ccccc2N(CC(=O)N2CCOCC2)C1=O` gave a TD50 [3] of over 50 µM and an IC50 [3] of over 50 µM.

For `O=C(N[C@@H]1N=C(c2ccccc2)c2ccccc2NC1=O)C1CCCCC1`, the TD50 [3] was over 50 µM and the IC50 [3] was over 50 µM.

With `COc1cc([N+](=O)[O-])ccc1C(=O)NC1N=C(c2ccccc2)c2ccccc2NC1=O` (stereo not given) the TD50 [3] was over 50 µM and the IC50 [3] was 2 µM.

`COc1cc(S(C)(=O)=O)ccc1C(=O)N[C@H]1N=C(c2ccccc2)c2ccccc2NC1=O` gave a TD50 [3] of over 50 µM, an IC50 [3] of 0.5 µM and a solubility [7] of 22 µg/mL (≈ 47.5 µM). It also gave a TD50 [5] of over 50 µM, an IC50 [5] of 0.6 µM and a TD50 [6] of over 50 µM. The IC50 [6] was 0.5 µM.

In the case of `O=C(Nc1ccccc1F)N[C@H]1N=C(c2ccccc2)c2ccccc2NC1=O` [RSV-604], the Cmax [8] is reported as 910 ng/mL, the Activity [9] is reported as “Not Active” and the fraction unbound [10] is reported as 0.05. For the same compound, the Activity [11] was “Not Active”, the Activity [1] was “Non-toxic” and the Activity [2] was “Non-toxic”. For the same compound, the Vd [12] was 2.2 L/kg, the Activity [13] was “Not Active” and the TD50 [3] was over 50 µM. The IC50 [3] was 0.9 µM, the solubility [7] was 4.1 µg/mL (≈ 10.6 µM) and the bioavailability [14] was over 90%. The Papp [15] was 13 ×10⁻⁶ cm/s, the AUC(0-inf) [16] was 10900 ng·h/mL and the Cmax [17] was 3300 ng/mL. The TD50 [5] was over 50 µM, the IC50 [5] was 1.4 µM and the Activity [4] was “Non-toxic”. For the same compound, the fraction unbound [18] was 0.05, the Activity [19] was 95% and the fraction unbound [20] was 0.05. For the same compound, the half-life [21] was 2.6 h, the AUC(0-inf) [22] was 11700 ng·h/mL and the half-life [23] was 3.8 h. The Activity [24] was “Not Active”, the bioavailability [25] was under 40% and the TD50 [6] was over 50 µM. It also gave an IC50 [6] of 0.7 µM, an Activity [26] of 95% and an Activity [27] of 95%. The Activity [28] was “Not Active”.
